The record followed here is ChEMBL document CHEMBL1145630, “Antidiabetic activity of N-(6-substituted-1,3-benzothiazol-2-yl)benzenesulfonamides” (2008).

The target of experiment [1] is 11-beta-hydroxysteroid dehydrogenase 1 (Homo sapiens) (UniProt P28845). Kind of experiment: Inhibition of human 11beta-HSD1 expressed in HEK293 cells at 10 uM by scintillation proximity assay. The experiment is classed as cell-based. A digest of the protocol: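 Cell-based scintillation proximity assay in HEK293 cells stably transfected with full-length human hsd11b1, grown in DMEM. Compounds were added at 1% final DMSO with 20 nM tritiated cortisone (final), 2 h at 37 °C. Medium was mixed with anti-mouse YSi SPA beads and anti-cortisol antibody in Tris-HCl pH 7.0 buffer, 2 h at room temperature. Inhibition was calculated against an uninhibited control.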
11-beta-hydroxysteroid dehydrogenase 1 (Homo sapiens), sequence (P28845 whole entry, looked up): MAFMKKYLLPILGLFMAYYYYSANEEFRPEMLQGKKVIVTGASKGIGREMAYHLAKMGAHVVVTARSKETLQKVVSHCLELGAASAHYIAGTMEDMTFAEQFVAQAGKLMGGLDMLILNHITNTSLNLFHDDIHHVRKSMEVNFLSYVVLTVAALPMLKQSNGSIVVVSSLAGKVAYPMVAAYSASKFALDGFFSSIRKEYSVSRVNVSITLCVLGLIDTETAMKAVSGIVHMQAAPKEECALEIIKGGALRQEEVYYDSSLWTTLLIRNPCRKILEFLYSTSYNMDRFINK
(Scintillation proximity formats need no separation of bound from free tracer.)

The subject of experiment [2] is Rattus norvegicus. Kind of experiment: Antidiabetic effect in streptozo-nicotinamide rat model of diabetes assessed as change in blood glucose level at 100 mg/kg, po after 1 hr relative to control. The experiment is classed as functional. A digest of the protocol: (§1)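 Type 2 diabetes was induced in overnight-fasted rats with i.p. streptozotocin 65 mg/kg, given 15 min after i.p. nicotinamide 110 mg/kg. Rats with glucose above 250 mg/dL at 72 h were used, n = 5 per group. Compounds were suspended in 1% Tween 80 and given orally. Controls received vehicle; glibenclamide 5 mg/kg was the reference. Caudal-vein glucose was read by glucose-oxidase glucometer at 0, 1, 3, 5 and 7 h.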

For experiment [3], the system named is Rattus norvegicus. In words: Antidiabetic effect in streptozo-nicotinamide rat model of diabetes assessed as change in blood glucose level at 100 mg/kg, po after 3 hrs relative to control. The class given is functional. The essentials: as §1
Experiment [4] relates to Rattus norvegicus. Kind of experiment: Antidiabetic effect in streptozo-nicotinamide rat model of diabetes assessed as change in blood glucose level at 100 mg/kg, po after 5 hrs relative to control. The experiment is classed as functional. A digest of the protocol: as §1
Experiment [5] deals with Rattus norvegicus. Kind of experiment: Antidiabetic effect in streptozo-nicotinamide rat model of diabetes assessed as change in blood glucose level at 100 mg/kg, po after 7 hrs relative to control. The experiment is classed as functional. The essentials:
as §1

As to `COc1ccc2nc(NS(=O)(=O)c3ccccc3)sc2c1`, in experiment [1], the inhibition – broadly, the change of the read-out against control, counted positive when it falls – stood at 37.6%. Further, the Activity with Rattus norvegicus [2] was determined as 78.1%; in the experiment on Rattus norvegicus [3], 62.9%; with Rattus norvegicus [4], 31.5%; with Rattus norvegicus [5], 53.2%.
In experiment [1], `COc1ccc(S(=O)(=O)Nc2nc3ccc([N+](=O)[O-])cc3s2)cc1` came in with an inhibition of 25.6%. In addition, the Activity came out at 77.1% with Rattus norvegicus [2], 49% in the experiment with Rattus norvegicus [3], 19.1% in the experiment on Rattus norvegicus [4] and 29% in the experiment on Rattus norvegicus [5].
Regarding `CCOc1ccc2nc(NS(=O)(=O)c3ccc([N+](=O)[O-])cc3)sc2c1`, the inhibition in experiment [1] was determined as 15.5%.
For `Cc1ccc2nc(NS(=O)(=O)c3ccc(Cl)cc3)sc2c1`, the inhibition in experiment [1] amounted to 27.2%. Besides, the Activity was 34% in the experiment on Rattus norvegicus [2], 36.1% in the experiment on Rattus norvegicus [3], 12.2% with Rattus norvegicus [4] and 21.4% with Rattus norvegicus [5].
Consider `CCOc1ccc2nc(NS(=O)(=O)c3ccc(C)cc3)sc2c1`, for which the inhibition in experiment [1] came to 16.4%.
Take `CC(=O)Nc1ccc(S(=O)(=O)Nc2nc3ccc([N+](=O)[O-])cc3s2)cc1`: the inhibition in experiment [1] was 7.69%. The Activity in the experiment with Rattus norvegicus [2] was 37.2%; with Rattus norvegicus [3], 11.8%; in the experiment on Rattus norvegicus [4] it was 4%; in the experiment on Rattus norvegicus [5], 30%.
Turning to `COc1ccc2nc(NS(=O)(=O)c3ccc([N+](=O)[O-])cc3)sc2c1`, the inhibition in experiment [1] is 53.3%. Also, the Activity in the experiment on Rattus norvegicus [2] was found to be 69.7%; in the experiment with Rattus norvegicus [3], 42.5%; in the experiment with Rattus norvegicus [4], 18.1%; with Rattus norvegicus [5] it was 27.8%.
With `Cc1ccc2nc(NS(=O)(=O)c3ccc([N+](=O)[O-])cc3)sc2c1`, in experiment [1], the inhibition turned out to be 11.1%.
In the case of `COc1ccc(Cl)cc1C(=O)NCCc1ccc(S(=O)(=O)NC(=O)NC2CCCCC2)cc1` [GLYBURIDE], the Activity in the experiment with Rattus norvegicus [2] was found to be 78%; with Rattus norvegicus [3] it was 32.6%; with Rattus norvegicus [4], 51.5%; in the experiment on Rattus norvegicus [5], 55.4%.
